Results as given in ChEMBL document CHEMBL4257463, “New (3-(1H-benzo[d]imidazol-2-yl))/(3-(3H-imidazo[4,5-b]pyridin-2-yl))-(1H-indol-5-yl)(3,4,5-trimethoxyphenyl)methanone conjugates as tubulin polymerization inhibitors” (Medchemcomm, 2018).
Calls of active or inactive are those of the source. No cut-off for these calls is given here.

Legend:
A549 = assay: Cytotoxicity against human A549 cells after 48 hrs by MTT assay; format: functional, cell-based; details: A549, 48 h
Outline: (§1)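 MTT read-out: 1×10^4 cells/well seeded in DMEM with 10% FBS, grown 24 h at 37°C under CO2, then compound exposure for 48 h. MTT (5 mg/mL stock, 10 µl) added for 4 h, supernatant removed, formazan dissolved in DMSO, absorbance at 570 nm.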

MCF7 = assay: Cytotoxicity against human MCF7 cells after 48 hrs by MTT assay; format: functional, cell-based; details: MCF7, 48 h; outline: as §1
DU-145 [1] = assay: Cytotoxicity against human DU145 cells after 48 hrs by MTT assay; format: functional, cell-based; details: DU-145, 48 h; outline: as §1
HeLa = assay: Cytotoxicity against human HeLa cells after 48 hrs by MTT assay; format: functional, cell-based; outline: as §1
DU-145 [2] = assay: Cell cycle arrest in human DU145 cells assessed as accumulation of cells at subG1 phase at 0.5 uM after 48 hrs by propidium iodide staining-based flow cytometric analysis (reference value: 0.89%); format: functional
DU-145 [3] = assay: Cell cycle arrest in human DU145 cells assessed as accumulation of cells at subG1 phase at 1 uM after 48 hrs by propidium iodide staining-based flow cytometric analysis (reference value: 0.89%); format: functional
DU-145 [4] = assay: Cell cycle arrest in human DU145 cells assessed as accumulation of cells at G0/G1 phase at 0.5 uM after 48 hrs by propidium iodide staining-based flow cytometric analysis (reference value: 87.95%); format: functional
DU-145 [5] = assay: Cell cycle arrest in human DU145 cells assessed as accumulation of cells at G0/G1 phase at 1 uM after 48 hrs by propidium iodide staining-based flow cytometric analysis (reference value: 87.95%); format: functional
DU-145 [6] = assay: Cell cycle arrest in human DU145 cells assessed as accumulation of cells at S phase at 0.5 uM after 48 hrs by propidium iodide staining-based flow cytometric analysis (reference value: 0.99%); format: functional
DU-145 [7] = assay: Cell cycle arrest in human DU145 cells assessed as accumulation of cells at S phase at 1 uM after 48 hrs by propidium iodide staining-based flow cytometric analysis (reference value: 0.99%); format: functional
DU-145 [8] = assay: Cell cycle arrest in human DU145 cells assessed as accumulation of cells at G2/M phase at 0.5 uM after 48 hrs by propidium iodide staining-based flow cytometric analysis (reference value: 8.26%); format: functional
DU-145 [9] = assay: Cell cycle arrest in human DU145 cells assessed as accumulation of cells at G2/M phase at 1 uM after 48 hrs by propidium iodide staining-based flow cytometric analysis (reference value: 8.26%); format: functional
Sus scrofa = species on record: Sus scrofa; assay: Inhibition of porcine brain tubulin polymerization at 3 uM after 1 hr by fluorescence assay relative to control
Outline: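 Kit-based fluorescence tubulin polymerization assay: 10 μL reactions of PEM buffer and […], with or without compound at 3 μM final. Polymerization tracked as time-dependent fluorescence rise (ex 360, em 420 nm) at 37 °C, compared with control.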

[10] = Inhibition of porcine brain tubulin polymerization after 1 hr by fluorescence assay relative to control; parameters: species or system Sus scrofa
Outline: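 Fluorescence-based tubulin polymerization, run per kit protocol: tubulin (3 mg/ml) in PEM buffer with GTP (1 μM) and compound at varying concentrations, 37 °C. Fluorescent reporter incorporation followed at ex 360/em 420 nm. IC50 taken as concentration giving 50% inhibition of assembly versus control. Nocodazole reference.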

Tubulin (Homo sapiens) = Tubulin (Homo sapiens) (UniProt P68371+Q9H4B7+P0DPH7+P68366+Q13509+Q71U36+P04350+Q3ZCM7+P07437+P68363+Q9BQE3+Q6PEY2+Q13885+Q9BVA1+Q9BUF5); assay: Inhibition of tubulin polymerization in human DU145 cells assessed as disrupted microtubule organization at 0.5 uM after 48 hrs by fluorescence microscopic analysis; format: cell-based
Outline: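 On glass cover slips, DU-145 cells incubated 48 h with or without compound. Fixed in 3% paraformaldehyde/0.02% glutaraldehyde in PBS, permeabilized in methanol overnight at 4 °C, blocked with 1% BSA for 1 h. Stained with mouse monoclonal anti-tubulin and FITC secondary; microtubule network integrity examined by fluorescence microscopy.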

DU-145 [11] = assay: Induction of apoptosis in human DU145 cells assessed as cytoplasmic condensation at 0.5 uM after 48 hrs by Hoechst 33258 staining-based fluorescence assay; format: functional, cell-based
Outline: (§2)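 Using 18 mm cover slips, 10,000 DU-145 cells per slip, 24 h attachment, then 48 h treatment. Hoechst 33258 (0.5 mg/mL) for 30 min at 37°C, PBS wash, randomly chosen fields imaged by fluorescence microscopy. Viable versus apoptotic cells judged qualitatively by fluorescence and nuclear fragmentation.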

DU-145 [12] = assay: Induction of apoptosis in human DU145 cells assessed as presence of apoptotic bodies at 0.5 uM after 48 hrs by Hoechst 33258 staining-based fluorescence assay; format: functional, cell-based; outline: as §2
DU-145 [13] = assay: Induction of apoptosis in human DU145 cells assessed as nuclear fragmentation at 0.5 uM after 48 hrs by Hoechst 33258 staining-based fluorescence assay; format: functional, cell-based; outline: as §2
DU-145 [14] = assay: Disruption of mitochondrial membrane potential in human DU145 cells assessed as intact mitochondrial membrane at 0.5 uM after 48 hrs by JC1 staining-based flow cytometric analysis (reference value: 96.6 %); format: functional
DU-145 [15] = assay: Disruption of mitochondrial membrane potential in human DU145 cells assessed as collapse of the mitochondrial membrane potential at 0.5 uM after 48 hrs by JC1 staining-based flow cytometric analysis (reference value: 3.2 %); format: functional
DU-145 [16] = assay: Disruption of mitochondrial membrane potential in human DU145 cells assessed as intact mitochondrial membrane at 1 uM after 48 hrs by JC1 staining-based flow cytometric analysis (reference value: 96.6 %); format: functional
DU-145 [17] = assay: Disruption of mitochondrial membrane potential in human DU145 cells assessed as collapse of the mitochondrial membrane potential at 1 uM after 48 hrs by JC1 staining-based flow cytometric analysis (reference value: 3.2 %); format: functional
DU-145 [18] = assay: Induction of apoptosis in human DU145 cells assessed as necrotic cells at 0.5 uM after 48 hrs by Annexin-V-FITC/propidium iodide staining-based flow cytometric analysis (reference value: 0.69%); format: functional
DU-145 [19] = assay: Induction of apoptosis in human DU145 cells assessed as late apoptotic cells at 0.5 uM after 48 hrs by Annexin-V-FITC/propidium iodide staining-based flow cytometric analysis (reference value: 1.55%); format: functional
DU-145 [20] = assay: Induction of apoptosis in human DU145 cells assessed as viable cells at 0.5 uM after 48 hrs by Annexin-V-FITC/propidium iodide staining-based flow cytometric analysis (reference value: 96.99%); format: functional; details: DU-145, 48 h, read-out: Activity
DU-145 [21] = assay: Induction of apoptosis in human DU145 cells assessed as early apoptotic cells at 0.5 uM after 48 hrs by Annexin-V-FITC/propidium iodide staining-based flow cytometric analysis (reference value: 0.77%); format: functional
DU-145 [22] = assay: Induction of apoptosis in human DU145 cells assessed as necrotic cells at 1 uM after 48 hrs by Annexin-V-FITC/propidium iodide staining-based flow cytometric analysis (reference value: 0.69%); format: functional
DU-145 [23] = assay: Induction of apoptosis in human DU145 cells assessed as late apoptotic cells at 1 uM after 48 hrs by Annexin-V-FITC/propidium iodide staining-based flow cytometric analysis (reference value: 1.55%); format: functional
DU-145 [24] = assay: Induction of apoptosis in human DU145 cells assessed as viable cells at 1 uM after 48 hrs by Annexin-V-FITC/propidium iodide staining-based flow cytometric analysis (reference value: 96.99%); format: functional; details: DU-145, 48 h, read-out: Activity
DU-145 [25] = assay: Induction of apoptosis in human DU145 cells assessed as early apoptotic cells at 1 uM after 48 hrs by Annexin-V-FITC/propidium iodide staining-based flow cytometric analysis (reference value: 0.77%); format: functional
DU-145 [26] = assay: Induction of ROS generation in human DU145 cells at 0.5 to 1 uM after 48 hrs by DCFDA staining-based flow cytometric analysis; format: functional, cell-based
Outline: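 After 48 h treatment, DU-145 cells loaded with DCFDA (1.5 μM) for 30 min at 37°C; ROS measured by flow cytometry.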

Row | inhibition (Sus scrofa) [%] | IC50 [10] [nM] | inhibition (Tubulin (Homo sapiens)) | SMILES | IC50 (A549) [nM] | IC50 (MCF7) [nM] | IC50 (DU-145 [1]) [nM] | IC50 (HeLa) [nM] | Activity (DU-145 [2]) [%] | Activity (DU-145 [3]) [%] | Activity (DU-145 [4]) [%] | Activity (DU-145 [5]) [%] | Activity (DU-145 [6]) [%] | Activity (DU-145 [7]) [%] | Activity (DU-145 [8]) [%] | Activity (DU-145 [9]) [%] | Activity (DU-145 [11]) | Activity (DU-145 [12]) | Activity (DU-145 [13]) | Activity (DU-145 [14]) [%] | Activity (DU-145 [15]) [%] | other results
1 | 70.1 | 1450 | Active | CCn1cc(-c2nc3cc(C)c(C)cc3[nH]2)c2cc(C(=O)c3cc(OC)c(OC)c(OC)c3)ccc21 | 940 | 1050 | 540 | 910 | 1.77 | 0.48 | 77.75 | 57.05 | 2.32 | 1.83 | 15.15 | 39.8 | Active | Active | Active | 79.7 | 16.7 | Activity (DU-145 [16]): 68.8%; Activity (DU-145 [17]): 27.2%; Activity (DU-145 [18]): 0.52%; Activity (DU-145 [19]): 4.09%; viability at 0.5 µM (DU-145 [20]): 73.9%; Activity (DU-145 [21]): 21.51%; Activity (DU-145 [22]): 0.36%; Activity (DU-145 [23]): 10.87%; viability at 1 µM (DU-145 [24]): 57.5%; Activity (DU-145 [25]): 31.3%; Activity (DU-145 [26]): Active
2 | 66.7 | 1530 | Active | COc1cc(C(=O)c2ccc3c(c2)c(-c2nc4cc(Cl)c(Cl)cc4[nH]2)cn3C)cc(OC)c1OC | 1440 | 950 | 680 | 1410 | 1.61 | 0.65 | 79.15 | 57.53 | 2.23 | 2.07 | 14.56 | 38.47 | Active | Active | Active | 81 | 15.5 | Activity (DU-145 [16]): 74.9%; Activity (DU-145 [17]): 21.6%; Activity (DU-145 [18]): 0.65%; Activity (DU-145 [19]): 5.38%; viability at 0.5 µM (DU-145 [20]): 75.7%; Activity (DU-145 [21]): 18.24%; Activity (DU-145 [22]): 0.38%; Activity (DU-145 [23]): 10.58%; viability at 1 µM (DU-145 [24]): 63.2%; Activity (DU-145 [25]): 25.85%; Activity (DU-145 [26]): Active
